Sampled rows, rich in hits. Any-hit rate of the full collection: about 4%.
NTR1 ag: agonists of human NTR1, primary screen, imaging, U2OS cells, beta-arrestin-GFP, high content. Neurotensin receptor type 1 (Homo sapiens), P30989. NTR1-U2OS beta-arrestin-GFP spot imaging, agonist mode. activation, % at 20 µM. 0.17% of 330,000 active. AID 493036, 2011;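 active = activation at or above 40% of the spot to cytoplasm intensity ratio, with at least 20 cells analyzed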;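 note: 0% = DMSO without peptide and 100% = 100 nM NTR1 peptide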
OX1R antag-1: OX1R (HCRTR1) antagonists, primary screen, fluorescence, CHO/OX1R cells, Fluo-8 calcium, orexin A | 0.43% of 330,000 active | Fluo-8 calcium fluorescence | AID 434989, 2010 | inhibition, % at 5 µM;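 active = inhibition above its plate's threshold, mean inhibition of all tested compounds on the plate plus 3 SD, cut at about 37% in these data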;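 note: 0% = orexin A challenge wells and 100% = SB-334867-A antagonist wells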
TAAR1 agonist: human TAAR1 agonists, primary screen, Fluo-8 calcium fluorescence, CHO RD-HGA16 cells; 0.99% of 360,000 active; activation, % at 3 µM; AID 624467, 2012; vehicle wells 0%, saturating PEA agonist 100%; Trace amine-associated receptor 1 (Homo sapiens), Q96RJ0;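 active = activation above the mean activation of all test compounds in the run plus 3 SD, cut at about 38% in these data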
Target sequence (Q96RJ0 whole entry, looked up): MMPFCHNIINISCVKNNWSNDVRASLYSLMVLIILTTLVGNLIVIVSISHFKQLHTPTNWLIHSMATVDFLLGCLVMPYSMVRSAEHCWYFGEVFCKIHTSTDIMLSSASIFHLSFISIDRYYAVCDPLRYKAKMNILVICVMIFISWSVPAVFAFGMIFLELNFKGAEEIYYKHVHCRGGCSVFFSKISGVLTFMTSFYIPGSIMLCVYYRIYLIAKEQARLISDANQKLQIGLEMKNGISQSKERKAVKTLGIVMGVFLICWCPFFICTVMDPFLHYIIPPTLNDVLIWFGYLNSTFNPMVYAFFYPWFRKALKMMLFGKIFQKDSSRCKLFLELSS
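Assay system – CHO-derived RD-HGA16 cells with stable Gα16 and human TAAR1 · Compound dosing – one-point dosing at 3 µM (nominal) · Incubation – 17-24 h seeding, 75 min 37 °C dye, 30 min RT · Measured by – kinetic Fluo-8 calcium fluorescence · Control set – DMSO vehicle as 0%, PEA at EC100 as 100% · Repeats – single well for each compound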
OX1R antag-2: antagonists of human orexin 1 receptor (OX1R); Orexin/Hypocretin receptor type 1 (Homo sapiens), O43613; OX1R-expressing cells, FRET antagonist read-out; inhibition, % at 6.6 µM; 1.8% of 330,000 active; AID 485270, 2010; in the data active = inhibition mostly above about 38%, no sharp cut-off; inactive = mostly below about 40%;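 note: 0% = agonist challenge alone and 100% = reference antagonist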
CHO parental Ca: ATP-evoked calcium signal inhibitors, parental CHO, primary screen, counter-screen for OX1R antagonist project, cell-based, fluorescence, Fluo-8 calcium dye; parental CHO-K1, ATP-induced calcium, Fluo-8 fluorescence; inhibition, % at 5.6 µM; 0.63% of 330,000 active; AID 463079, 2010;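 active = inhibition above that plate's mean sample inhibition plus 3 SD, cut at about 26% in these data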;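 note: 0% = ATP-challenged DMSO wells and 100% = DMSO wells without ATP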
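Test system: parental CHO cells; detection: calcium-sensitive Fluo-8 fluorescence; evaluation: percent inhibition of calcium signal; also added: ATP as calcium-mobilizing challenge; repeats: one well per compound; control set: ATP-challenged DMSO wells low, unchallenged DMSO wells high; compound: single nominal dose of 5.6 µM per compound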
TAAR1 antag: human TAAR1 antagonists, primary screen, Fluo-8 calcium fluorescence, CHO RD-HGA16 cells. Trace amine-associated receptor 1 (Homo sapiens), Q96RJ0. inhibition, % at 3 µM. 1.5% of 360,000 active. antagonist;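 active = inhibition above a per-plate cutoff, the mean inhibition of test compounds on that plate plus 3 SD, cut at about 49% in these data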;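 note: 0% = DMSO plus EC80 beta-PEA response and 100% = DMSO alone without agonist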
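Material: RD-HGA16 CHO cells with stable hTAAR1 and Gα16; Dosing: single nominal final test compound concentration of 3 µM; Schedule: seeding 17-24 h prior, 75-min 37 °C, 30-min RT dye loading; Detection: kinetic Fluo-8 calcium fluorescence measurement; Measure: % inhibition from peak post-agonist over basal fluorescence ratio; Benchmarks: vehicle and agonist controls.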
* = called active by the depositor; · = not tested or not shown; ! = repeats disagree.

SMILES	NTR1 ag	OX1R antag-1	TAAR1 agonist	OX1R antag-2	CHO parental Ca	TAAR1 antag
Cc1cccc(NP(=O)(Oc2ccccc2F)Oc2ccccc2F)c1C	10	6	8	20	47*	54*
O=C(NCCN1CCC2(CC1)C(=O)NCN2c1ccccc1)c1cccnc1Cl	·	·	0	·	·	-3
COC(=O)C1=C(c2ccccc2OCc2ccccc2)C[C@@H]2CC[C@H]1N2C(=O)NCc1ccc(C(F)(F)F)cc1	1	-4	2	10	-34	33
Cc1ccccc1N1C(=O)NC(=O)/C(=C/c2ccc(N3CCOCC3)o2)C1=O	-2	1	5	48*	6	-2
CCN(CC)c1ccc(/C=C2/C(=O)NC(=O)N(CC3CCCO3)C2=O)cc1 (stereo not drawn)	2	-9	42*	38	-2	13
O=C1NC(=S)NC(=O)C1=Cc1cccc2cc3ccccc3cc12	·	·	1	·	·	-7
O=c1[nH]c2ccccc2n1C1CCN(C(c2ccccc2OC(F)(F)F)c2nnnn2-c2ccc3c(c2)OCCO3)CC1 (stereo not drawn)	·	·	12	·	·	52*
Cc1cccc(C)c1-n1nnnc1C(c1cc2ccccc2o1)N1CCC(n2c(=O)[nH]c3ccccc32)CC1 (stereo not drawn)	·	·	0	·	·	37
COc1ccc(C(O)c2ccccc2OP(=O)(N(C)C)N(C)C)cc1 (stereo not drawn)	4	-10	3	10	-2	-6
COc1cc2c(cc1OC)-c1c(OC)c(OC)c(OC)c3ccnc(c13)C2=O	3	-6	·	68*	-24	·
O=[N+]([O-])c1ccc(NCc2ccc(Cl)cc2)c2ccncc12	28	-18	16	5	-22	-1
COc1cccc(C(c2nnnn2-c2ccc3c(c2)OCCO3)N2CCC(n3c(=O)[nH]c4ccccc43)CC2)c1OC (stereo not drawn)	·	·	51*	·	·	79*
C[N+]1(CCC(C(N)=O)(c2ccccc2)c2ccccc2)CCCCC1	-1	-14	·	10	-6	·
Cc1cccc(N2C(=O)NC(=O)/C(=C\c3cc(C)n(-c4sc5c(c4C#N)CCCC5)c3C)C2=O)c1C	1	-15	5	9	-6	9
CC(C)N1CC=C(c2c[nH]c3ccccc23)CC1	2	-21	38*	27	-20	-10
COC(=O)C1=C(c2cc3ccccc3s2)C[C@@H]2CC[C@H]1N2C	1	-23	13	5	-21	1
CCC(=NCc1ccc2c(c1)OCO2)c1c(O)n(C2CCCCC2)c(=O)[nH]c1=O	21	-17	13	13	26*	16
CC/C(=C\C=C\[C@@H]1C=C[C@@H]2CCC[C@H]2[C@@H]1C(=O)c1ccc[nH]1)[C@@H]1O[C@@H]([C@@H](C)C(=O)O)CC[C@@H]1C	6	25	·	10	48*	·
Cc1nc2ccccc2c(=O)n1-c1cc([N+](=O)[O-])cc([N+](=O)[O-])c1	0	-30	0	74*	-16	-14
Cc1ccc(NP(=O)(Oc2ccccc2F)Oc2ccccc2F)cc1	18	3	4	13	-4	7
O=c1[nH]c(=S)[nH]c(O)c1N=Nc1ccc(OC(F)F)cc1	2	-13	0	50*	-12	-4
O=c1[nH]c(=S)[nH]c(O)c1N=Nc1cc(S(=O)(=O)Nc2ccc(Cl)cc2)ccc1Cl	8	-13	3	-1	-8	-15

Screening data deposited in PubChem by several laboratories.
